In ChEMBL document CHEMBL1121872, “Mesoionic xanthine analogues: phosphodiesterase inhibitory and hypotensive activity” (J Med Chem, 1981):

Key:
Rattus norvegicus [1] = test: Decrease in arterial blood pressure in anesthetized rats at 30 mg/kg intravenous femoral injection; assay type: functional, Artery
Rattus norvegicus [2] = test: Decrease in arterial blood pressure in anesthetized rats at 2.5 mg/kg intravenous femoral injection; assay type: functional, Artery; set-up: unit not given here
Rattus norvegicus [3] = test: Decrease in arterial blood pressure in anesthetized rats at 10 mg/kg intravenous femoral injection; assay type: functional, Artery; set-up: unit not given here
Rattus norvegicus [4] = test: Decrease in arterial blood pressure in anesthetized rats at 15 mg/kg after intravenous femoral injection; assay type: functional, Artery; set-up: unit not given here
Heart phosphodiesterase [5] = target: T1, Heart phosphodiesterase (Bos taurus, UniProt Q01061+P14100+E1BN64); test: In vitro inhibition of bovine heart phosphodiesterase (PDE I); assay type: protein assay
Procedure, shortened: (§1)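 Bovine heart phosphodiesterase (Klee method) with 1 μM [3H]cAMP as substrate. Poorly soluble compounds were dissolved in 95% EtOH, 2.5% final, then diluted with buffer. […] I50 is the concentration where V0/V = 2, read from a V0/V vs. concentration plot. Each value averages two consecutive runs, in duplicate or triplicate.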

Rattus norvegicus [6] = test: Decrease in arterial blood pressure in anesthetized rats at 5 mg/kg intravenous femoral injection; assay type: functional, Artery; set-up: unit not given here
Bos taurus = organism: Bos taurus; test: Compound was evaluated for potency against c-AMP phosphodiesterase relative to theophylline
Procedure, shortened: (§2)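 Bovine heart PDE (Klee method) with 1 μM [3H]cAMP. […] Compounds needing ethanol (2.5% final) are compared with a theophylline control run with ethanol; the others with one run without ethanol. Potency is expressed relative to that theophylline control.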

[7] = target: Heart phosphodiesterase (Bos taurus) (UniProt Q01061+P14100+E1BN64); test: Inhibition of bovine heart cAMP-phosphodiesterase relative to theophylline (Insoluble); assay type: protein assay; procedure, shortened: as §2
Heart phosphodiesterase [8] = target: T1, Heart phosphodiesterase; test: Inhibition of bovine heart cAMP-phosphodiesterase (Insoluble); assay type: protein assay; procedure, shortened: as §1
Rattus norvegicus [9] = test: Decrease in blood pressure at 15 mg/kg in rat; assay type: functional
Procedure, shortened: (§3)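 Male Sprague-Dawley rats (250–385 g), pentobarbital-anesthetized (50 mg/kg ip); right femoral artery cannulated for arterial pressure via transducer, left femoral vein for iv dosing. Each injection flushed with 0.3 mL saline, preceded by equal-volume saline control; 5-min intervals or until pressure returned to baseline. Fall in mean arterial pressure expressed relative to theophylline 2.5 mg/kg control in same animal; n determinations given.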

Rattus norvegicus [10] = test: Decrease in blood pressure at 2.5 mg/kg in rat; assay type: functional; procedure, shortened: as §3
Heart phosphodiesterase [11] = target: T1, Heart phosphodiesterase; test: Inhibition of bovine heart cAMP-phosphodiesterase with ethanol; assay type: protein assay
Procedure, shortened: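 Bovine heart PDE, Klee method with 1 μM [3H]cAMP as substrate. Compounds were predissolved in 95% EtOH, giving 2.5% ethanol final, then diluted in buffer. A theophylline control was run with ethanol present. […] I50 was taken where V0/V = 2 from a V0/V vs concentration plot. Each value averages two consecutive runs, done in duplicate or triplicate.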

Rattus norvegicus [12] = test: Decrease in blood pressure at 5 mg/kg in rat; assay type: functional; procedure, shortened: as §3
Rattus norvegicus [13] = test: Decrease in arterial blood pressure in anesthetized rats at 60 mg/kg intravenous femoral injection; assay type: functional, Artery

I50 (Heart phosphodiesterase [5]) | Relative potency (Bos taurus) | SMILES | further results
1160 µM | 0.4 | CC[N+]1=C2SC=NN2C(=O)C(C)C1=O (configuration not stated) | Mean arterial blood pressure (Rattus norvegicus [1]): 7.5; Mean arterial blood pressure (Rattus norvegicus [2]): 0.9; Mean arterial blood pressure (Rattus norvegicus [3]): 1.6; Mean arterial blood pressure (Rattus norvegicus [4]): 1.2; Mean arterial blood pressure (Rattus norvegicus [6]): 2.2
9.9 µM | 28.9 | CC(C)Cn1c(=O)n(C)c(=O)c2nc[nH]c21 [ISOBUTYLMETHYLXANTHINE] | –
152 µM | 2.7 | CC1C(=O)N(Cc2cccc(Cl)c2)c2scc(-c3ccccc3)[n+]2C1=O (configuration not stated) | –
9.6 µM | 42.9 | CCN1C(=O)C(Cc2ccc(Cl)cc2)C(=O)[n+]2ncsc21 (configuration not stated) | –
24 µM | 17.2 | CCN1C(=O)C(c2ccccc2)C(=O)[n+]2ncsc21 (configuration not stated) | –
550 µM | 0.7 | CCC1C(=O)N2N=CSC2=[N+](CC)C1=O (configuration not stated) | Mean arterial blood pressure (Rattus norvegicus [2]): 0.4; Mean arterial blood pressure (Rattus norvegicus [3]): 1.6; Mean arterial blood pressure (Rattus norvegicus [4]): 0.7; Mean arterial blood pressure (Rattus norvegicus [6]): 0.6
308 µM | 1.3 | O=C1CC(=O)[n+]2ccsc2N1Cc1cccc(Cl)c1 | –
774 µM | 0.5 | CC[N+]1=C2SC=NN2C(=O)CC1=O | –
156 µM | 2.6 | CCCCCC1C(=O)N(CC)c2scn[n+]2C1=O (configuration not stated) | –
254 µM | 1.6 | CCN1C(=O)C(C(C)C)C(=O)[n+]2ncsc21 (configuration not stated) | –
858 µM | 0.3 | CCC1C(=O)N(CC)c2scc[n+]2C1=O (configuration not stated) | Mean arterial blood pressure (Rattus norvegicus [2]): 0.3; Mean arterial blood pressure (Rattus norvegicus [3]): 0.8; Mean arterial blood pressure (Rattus norvegicus [4]): 1.2; Mean arterial blood pressure (Rattus norvegicus [6]): 0.6
396 µM | 0.7 | CCC1C(=O)N2C=CSC2=[N+](CC2CC2)C1=O (configuration not stated) | –
252 µM | 1.6 | CCCC1C(=O)N(CC)c2scn[n+]2C1=O (configuration not stated) | –
– | – | CCN1C(=O)C(Cc2ccc(OC)cc2)C(=O)[n+]2ncsc21 (configuration not stated) | Relative potency [7]: Insoluble; I50 (Heart phosphodiesterase [8]): Insoluble
412 µM | 0.7 | CCC1C(=O)N(CC)c2scc(C)[n+]2C1=O (configuration not stated) | –
– | – | Cn1c(=O)c2nc[nH]c2n(C)c1=O.O [THEOPHYLLINE] | Blood pressure (Rattus norvegicus [9]): 31.9 mmHg; Blood pressure (Rattus norvegicus [10]): 13.5 mmHg; Mean arterial blood pressure (Rattus norvegicus [2]): 1; I50 (Heart phosphodiesterase [11]): 412 µM; Blood pressure (Rattus norvegicus [12]): 31.6 mmHg; Mean arterial blood pressure (Rattus norvegicus [4]): 2.36; Mean arterial blood pressure (Rattus norvegicus [6]): 2.34
2411 µM | 0.1 | CCc1n[n+]2c(s1)N(CC)C(=O)C(C)C2=O (configuration not stated) | –
2453 µM | 0.1 | CCN1C(=O)C(C)C(=O)[n+]2nc(C)sc21 (configuration not stated) | Mean arterial blood pressure (Rattus norvegicus [2]): 0.2; Mean arterial blood pressure (Rattus norvegicus [3]): 0.4; Mean arterial blood pressure (Rattus norvegicus [4]): 0.5; Mean arterial blood pressure (Rattus norvegicus [6]): 0.3
233 µM | 1.8 | CCC(C)C1C(=O)N(CC)c2scn[n+]2C1=O (configuration not stated) | –
52 µM | 7.9 | CC[N+]1=C2SC=NN2C(=O)C(Cc2ccccc2)C1=O (configuration not stated) | –
– | – | CCCCN1C(=O)CC(=O)[n+]2ccsc21 | Mean arterial blood pressure (Rattus norvegicus [1]): 2.9; Mean arterial blood pressure (Rattus norvegicus [2]): 0.9; Mean arterial blood pressure (Rattus norvegicus [3]): 1.2; Mean arterial blood pressure (Rattus norvegicus [4]): 1.2; Mean arterial blood pressure (Rattus norvegicus [6]): 0.6
1689 µM | 0.2 | CCC1C(=O)N(CC)c2sc(C)n[n+]2C1=O (configuration not stated) | Mean arterial blood pressure (Rattus norvegicus [1]): 1.2; Mean arterial blood pressure (Rattus norvegicus [13]): 1.9; Mean arterial blood pressure (Rattus norvegicus [2]): 0; Mean arterial blood pressure (Rattus norvegicus [3]): 0.6; Mean arterial blood pressure (Rattus norvegicus [4]): 0.3; Mean arterial blood pressure (Rattus norvegicus [6]): 0.3
287 µM | 1.5 | CCC1C(=O)N(CC2CC2)c2scc(-c3ccccc3)[n+]2C1=O (configuration not stated) | –
1980 µM | 0.1 | CCc1n[n+]2c(s1)N(CC)C(=O)C(CC)C2=O (configuration not stated) | –
154 µM | 2.7 | CCN1C(=O)C(CC(C)C)C(=O)[n+]2ncsc21 (configuration not stated) | –

SMILES | I50 (Heart phosphodiesterase [5]) | Relative potency (Bos taurus) | further results
Cn1c(=O)c2[nH]cnc2n(C)c1=O | – | 1 | –
